# Only some compounds are listed: those with a hit (about 2.7% of all), similar ones and a draw of the others.
# PLK1 PBD inh: Plk1 (human) PBD binding inhibition; inhibition, %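 (tested at about 20 µM)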; P53350; 97,000 compounds, 0.13% hits; Plk1 PBD phosphopeptide binding, fluorescence polarization; AID 693; in the data active means inhibition above about 34%, passing the limit was not always enough
# Target sequence (P53350 whole entry, looked up): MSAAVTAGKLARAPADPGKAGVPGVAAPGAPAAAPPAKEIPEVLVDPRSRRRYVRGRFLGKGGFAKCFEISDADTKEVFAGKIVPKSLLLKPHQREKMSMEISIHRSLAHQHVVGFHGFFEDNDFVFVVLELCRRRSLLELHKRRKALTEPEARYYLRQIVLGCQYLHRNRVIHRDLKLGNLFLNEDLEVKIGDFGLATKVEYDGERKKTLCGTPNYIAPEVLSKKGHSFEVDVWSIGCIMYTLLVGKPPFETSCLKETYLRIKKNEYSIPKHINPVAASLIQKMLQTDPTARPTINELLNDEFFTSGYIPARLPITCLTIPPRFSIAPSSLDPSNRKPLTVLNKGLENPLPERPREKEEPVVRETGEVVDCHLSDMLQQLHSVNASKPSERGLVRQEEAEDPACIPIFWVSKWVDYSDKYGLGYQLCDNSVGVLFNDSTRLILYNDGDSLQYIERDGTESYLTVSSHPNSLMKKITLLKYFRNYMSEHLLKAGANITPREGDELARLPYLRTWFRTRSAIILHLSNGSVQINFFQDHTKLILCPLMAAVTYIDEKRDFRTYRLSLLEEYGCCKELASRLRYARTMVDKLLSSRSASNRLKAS
# PLAP act: activators of human placental alkaline phosphatase | 96,000 compounds, 1.2% hits | purified PLAP enzyme, luminescent substrate read-out; stronger effect = higher value | activation fold at 20 µM; in the data active means activation fold above about 2
# Rev-RRE block: HIV Rev-RRE protein-RNA interaction inhibition | inhibition, % at 8 µM | Rev peptide-RRE RNA binding, FRET | P05866 | 97,000 compounds, 0.79% hits;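 active means inhibition above the screen-wide mean plus 3 SD, cut at about 35% in these data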
#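 Assay system: labelled RRE RNA duplex and labelled Rev peptide / Medium: HEPES pH 7.5 salt buffer with EDTA / Reagent: labelled Rev peptide / Schedule: 5 + 15 min at 25 °C / Signal: FRET, excitation 480 nm, emission 540 nm donor and 671 nm acceptor / Benchmarks: DMSO and neomycin B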
# LYP inh 2: LYP (human) phosphatase inhibition; Q9Y2R2; recombinant LYP catalytic domain, DiFMUP fluorescence; inhibition, % at 2 µM; 96,000 compounds, 0.21% hits;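 active means inhibition at 2 µM at or above a set limit, the screen mean plus 3 SD, cut at about 24% in these data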
# PLK1 kinase inh: blocks human PLK1 kinase activity | 97,000 compounds, 0.53% hits | inhibition, % at 10 µM | recombinant PLK1 kinase, TR-FRET peptide phosphorylation;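 active means inhibition of 50% or more in the single-concentration screen; inactive means inhibition below 50%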
# PTPN22 act: LYP (human) phosphatase activation | 96,000 compounds, 0.11% hits | recombinant LYP, DiFMUP fluorescence; 0 = plate median, 100 = signal doubled | Q9Y2R2 | activation, % at 2 µM;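 active means activation at 2 µM above a set limit, the mean plus 5 SD, cut at about 37% in these data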
# PLK1 inh conf: PLK1 (human) kinase inhibition, confirmed; AID 744; inhibition, % at 10 µM; recombinant PLK1 kinase, TR-FRET peptide phosphorylation; 210 compounds, 20% hits; shares compounds with PLK1 kinase inh;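 active means inhibition at or above 50% in each of two repeat confirmation tests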
# Plk1 interf: interferes with the Plk1 assay readout, not true inhibition; AID 756; inhibition (interference), % at 10 µM; shares compounds with PLK1 kinase inh; Plk1 TR-FRET assay interference, compound added post-reaction; 210 tested, under 10 active;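 active means both duplicate runs show 50% or greater inhibition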
# Numbers stand for hits; . = inactive; ? = inconclusive; / = no result given; [ ] = remark or other dose.
SMILES,PLK1 PBD inh,PLAP act,Rev-RRE block,LYP inh 2,PLK1 kinase inh,PTPN22 act,others
Clc1cnc(N/N=C/c2cccs2)c(Cl)c1,.,.,.,.,.,.,
CC(C)Cc1nc2n[nH]c(N)c2c2c1COC(C)(C)C2,.,.,.,.,74.9,.,PLK1 inh conf=?;Plk1 interf=.
Cc1ccccc1NC(=O)CN(c1ccc(F)cc1)S(C)(=O)=O,.,.,.,.,.,.,
Fc1ccc2[nH]c3c(N4CCN(C5CCCCC5)CC4)ncnc3c2c1,/,2.3,/,/,/,/,
Cc1ccc2c(c1)c(C)c(C)n2CC(O)CN1CCCCC1C (stereo not given),.,.,.,/,70.1,/,PLK1 inh conf=.;Plk1 interf=.
O=C(NCCC1=CCCCC1)c1ccc(=O)oc1,.,.,.,.,.,.,
CCOc1cc(/C=C2/NC(=S)NC2=O)ccc1OCc1ccc([N+](=O)[O-])cc1,.,.,.,.,.,.,
NS(=O)(=O)c1ccc(Nc2nc(-c3ccc(O)cc3O)cs2)cc1,.,.,.,.,71.6,.,PLK1 inh conf=?;Plk1 interf=.
Cc1cccc(Cn2c(N3CCCCC3C)nc3c2c(=O)[nH]c(=O)n3C)c1 (stereo not given),.,/,.,/,83.0,/,PLK1 inh conf=.;Plk1 interf=.
Cc1ccc(Nc2ncnc3nc[nH]c23)cc1Cl,.,.,.,.,76.2,.,PLK1 inh conf=.;Plk1 interf=.
CCn1c(SC)nnc1-c1c[nH]c2ccccc12,.,.,.,/,77,/,PLK1 inh conf=.;Plk1 interf=.
O=C(NCc1ccco1)c1cccs1,.,.,.,.,.,.,
Cc1ccc(C(=O)C2=C(O)C(=O)N(c3ncccn3)C2c2cccc(Cl)c2)o1 (stereo not given),/,.,/,/,/,/,
O=C(O)C1CCCCC1C(=O)NCc1cn2ccccc2n1 (stereo not given),.,.,.,/,70.9,/,PLK1 inh conf=.;Plk1 interf=.
Cc1ccc(N(CC(=O)Nc2ccc(C)cc2C)S(=O)(=O)N2CCCC2)cc1,.,.,.,.,87.9,.,PLK1 inh conf=.;Plk1 interf=.
Cc1cc2c(ccc3[nH]onc32)n1,.,.,.,.,71.7,.,PLK1 inh conf=.;Plk1 interf=.
OCCCc1nc2n(n1)C(c1ccccc1)C=C(c1ccccc1)N2 (stereo not given),.,.,.,.,.,.,
COc1cccc(C(=O)Nc2ccc(F)c(F)c2F)c1,.,.,.,.,.,.,
O=Cc1ccc(N2CCCCCC2)cc1,.,.,.,.,.,.,
CCCCc1ccc(Nc2ncnc3nc[nH]c23)cc1,.,.,.,.,.,.,
CCOC(=O)c1cnn(-c2nc(-c3ccccc3)cs2)c1C(F)(F)F,.,.,.,.,.,.,
Nc1nc2ccc([N+](=O)[O-])c(N)c2s1,.,.,.,.,75.8,.,PLK1 inh conf=75.0;Plk1 interf=.
COc1ccccc1Nc1nc(N)nc(CN2CCOCC2)n1,.,.,.,/,72.2,/,PLK1 inh conf=.;Plk1 interf=.
Cc1cccc(-n2ncc3c(NCCc4ccc(S(N)(=O)=O)cc4)ncnc32)c1,.,.,.,/,71.3,/,PLK1 inh conf=.;Plk1 interf=.
CCOc1cccc(OCCCCN2CCCCC2)c1,.,.,.,.,.,.,
SMILES,PLK1 PBD inh,PLAP act,Rev-RRE block,LYP inh 2,PLK1 kinase inh,PTPN22 act,others
COc1ccccc1N1CCN(S(=O)(=O)c2ccc(F)cc2)CC1,.,.,.,.,81.5,.,PLK1 inh conf=.;Plk1 interf=.
O=C(CSc1n[nH]c(-c2ccc(Cl)cc2Cl)n1)Nc1ccccn1,.,.,.,.,77.9,.,PLK1 inh conf=73.7;Plk1 interf=.
Cc1ccc2oc(-c3ccccc3)nc2c1,.,.,.,.,.,.,
O=C1/C(=C/c2ccc(N3CCCC3)cc2)NC(=S)N1C1CC1,.,.,137[fluorescence artefact?],.,.,.,
COc1cc(S(=O)(=O)NCc2cccnc2)c(OC)cc1Br,.,.,.,.,.,.,
Cc1ccccc1-c1nc(-c2cccnc2)no1,.,.,.,.,95.7,.,PLK1 inh conf=.;Plk1 interf=.
COc1cccc(C(=O)Oc2c(CN3CCOCC3)cc(Cl)c3cccnc23)c1,.,2.6,.,.,.,.,
COc1cccc2[nH]c3c(N4CCN(Cc5ccc6c(c5)OCO6)CC4)ncnc3c12,.,2.1,.,.,.,.,
CCOc1cc(C(c2c(C)[nH][nH]c2=O)c2c(C)[nH][nH]c2=O)ccc1OC(=O)c1cccc([N+](=O)[O-])c1,.,.,.,.,.,.,
Cc1ccc(C(=O)N2CCN(c3ccc(Cl)cc3)CC2)cc1,.,.,.,.,.,.,
CCOc1ccc(-c2nnc(-c3ccc(OC)cc3)o2)cc1,.,/,.,.,.,.,
C=C(C)COc1ccc(-c2n[nH]c(C)c2Oc2ccccc2OC)c(O)c1,.,.,.,.,.,.,
COc1cc(OC)c(C2N(c3ccccn3)C(=O)C3CCCN32)cc1OC (stereo not given),.,.,.,.,.,.,
COc1cccc(Nc2ncnc3nc[nH]c23)c1,.,.,.,.,84.3,.,PLK1 inh conf=70.2;Plk1 interf=.
COc1ccc(CN(C(=O)c2ccco2)c2ccccc2)cc1,.,/,.,.,.,.,
O=C(c1ccco1)N1CCN=C1SCc1cccnc1,.,.,.,.,.,.,
O=C(Cn1ncn2cccc2c1=O)N1CCCCC1,.,.,.,.,.,.,
O=c1oc2c3c4c(cc2c2c1CCC2)OCCN4CCC3,.,.,.,.,.,.,
CC1CCc2c(C(=O)NCC3CCCO3)csc2C1 (stereo not given),.,.,.,.,.,.,
O=C1CSC(=NC(=O)c2ccccc2)N1,.,.,.,.,.,.,
O=C(Nc1nccs1)c1cccc(N2C(=O)c3cccc4c([N+](=O)[O-])ccc(c34)C2=O)c1,.,.,51,.,.,.,
COc1ccc(C2(O)CCN(CC(=O)Nc3nccs3)CC2)c(OC)c1,.,2.4,.,.,.,.,
O=C1c2ccccc2C(=O)N1CCN1CCCCC1,.,.,.,.,.,.,
CCn1c(O)c(/C=C2\C=Nc3ccccc32)sc1=Nc1ccc(C)cc1,.,.,.,.,.,.,
O=C(c1ccc(F)cc1)N1CCN(c2cc(=O)[nH]nc2-c2ccccc2)CC1,.,.,.,.,125.2,.,PLK1 inh conf=.;Plk1 interf=.
SMILES,PLK1 PBD inh,PLAP act,Rev-RRE block,LYP inh 2,PLK1 kinase inh,PTPN22 act,others
CCOCCn1c(CN(Cc2ccccc2)Cc2ccccc2)nc2c1c(=O)n(C)c(=O)n2C,.,.,.,/,72.0,/,PLK1 inh conf=.;Plk1 interf=.
CCn1c(SCc2ccc(C(=O)OC)o2)nnc1-c1c[nH]c2ccccc12,.,.,.,/,73,/,PLK1 inh conf=.;Plk1 interf=.
CCOC(=O)N1CCN(c2c(N3CCc4ccccc43)c(=O)c2=O)CC1,.,.,.,/,77.2,/,PLK1 inh conf=.;Plk1 interf=.
CC(=O)Oc1c(S(=O)(=O)c2ccccc2)c(C)nn1C(C)(C)C,.,.,.,.,.,.,
COCCn1c(SC)nnc1-c1c[nH]c2ccccc12,.,.,.,/,73,/,PLK1 inh conf=.;Plk1 interf=.
Cc1oc2ncnc(N)c2c1C,.,.,.,.,76,.,PLK1 inh conf=68;Plk1 interf=.

# Screening results deposited in PubChem BioAssay by several laboratories.
